Bioassay records as filed in PubChem.
A selection: hits, their analogues and other compounds. The true share with any hit is near 2.2%.
HCV NS3 hel inh – HCV NS3 helicase inhibition. NS3 helicase DNA unwinding, Cy5 molecular beacon fluorescence. inhibition, % at 10.9 µM. hit rate 0.56% among 290,000. AID 1800;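 active = inhibition above the mean of all tested compounds plus 3 SD, set per campaign, cut at about 35% in these data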;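 also: 0% = DMSO wells and 100% = thioflavine S control wells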
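test system = hepatitis C virus NS3 helicase domain fragment enzyme | reagent = annealed dual-labelled DNA beacon duplex, ATP-started | times = 1 h at 25 °C | detection = Cy5 fluorescence, 0 and 60 min reads | read-out basis = percent inhibition from t60/t0 fluorescence ratio | control set = DMSO and thioflavine S | replication = one well per compound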
DAGLB inhibitor – blocks human DAGLB lipase activity | AID 504411 | Q8NCG7 | hit rate 0.059% among 340,000 | inhibition, % at 5.17 µM | HEK293T DAGLB membrane lysate, EnzChek fluorogenic substrate; in the data active = inhibition above about 34%;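 also: 0% = enzyme with vehicle and 100% = wells lacking enzyme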
Target sequence (Q8NCG7 whole entry, looked up): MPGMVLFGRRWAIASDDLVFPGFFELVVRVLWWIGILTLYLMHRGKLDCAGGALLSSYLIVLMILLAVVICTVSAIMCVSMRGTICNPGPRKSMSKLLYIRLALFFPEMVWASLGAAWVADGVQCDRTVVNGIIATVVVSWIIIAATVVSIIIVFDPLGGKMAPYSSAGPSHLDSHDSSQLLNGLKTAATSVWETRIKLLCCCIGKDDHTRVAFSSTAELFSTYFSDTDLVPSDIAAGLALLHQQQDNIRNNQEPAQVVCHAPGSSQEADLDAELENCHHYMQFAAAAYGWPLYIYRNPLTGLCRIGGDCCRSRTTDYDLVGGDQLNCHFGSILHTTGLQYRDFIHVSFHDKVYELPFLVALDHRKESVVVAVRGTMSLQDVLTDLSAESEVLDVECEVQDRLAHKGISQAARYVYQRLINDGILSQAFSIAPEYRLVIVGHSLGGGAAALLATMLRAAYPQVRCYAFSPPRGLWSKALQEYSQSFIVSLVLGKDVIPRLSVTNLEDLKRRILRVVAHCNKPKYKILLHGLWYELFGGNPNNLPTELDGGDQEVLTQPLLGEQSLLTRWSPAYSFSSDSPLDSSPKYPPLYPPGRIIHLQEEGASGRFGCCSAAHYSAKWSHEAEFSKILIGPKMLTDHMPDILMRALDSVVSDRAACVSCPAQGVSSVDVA
FID counter – fluorescent intercalator displacement, NS3 helicase counter-screen. hit rate 0.17% among 290,000. DNA fluorescent intercalator displacement, fluorescence. inhibition, % at 7.9 µM; in the data active = inhibition above about 37%;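 also: 0% = vehicle and 100% = reference compound; higher means more ethidium bromide displaced from hairpin DNA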
GRK2 inh – human GRK2 inhibition via aptamer displacement | bead flow cytometry, FAM-aptamer displacement from GRK2 | hit rate 0.59% among 330,000 | AID 488847 | P25098 | inhibition of aptamer binding, % at 10 µM;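 active = inhibition of aptamer binding above 40%, roughly 3 SD of noise, on plates passing a quality check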;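 also: median bead fluorescence of bound FAM aptamer so fluorescent compounds give negative values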
GPR7 antag – human neuropeptides B/W receptor 1 antagonism | P48145 | GPR7-expressing cells, fluorescence antagonist assay | inhibition, % at 4.4 µM | hit rate 1.1% among 290,000 | AID 1861; in the data active = inhibition above about 16%, passing the limit was not always enough;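 also: cells stimulated with the agonist NPW; 0% = agonist with vehicle and 100% = vehicle without agonist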
HCV core dimer – blocks dimerization of HCV core protein; TR-FRET GST/Flag-core106 dimerization, 1536-well; AID 1899; hit rate 0.33% among 300,000; inhibition, % at 5 µM;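 active = inhibition above the mean of all tested compounds plus 3 SD, set per screening campaign, cut at about 45% in these data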
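System: GST-tagged and Flag-tagged HCV core protein residues 1-106 / Input: core106 proteins, GST 13.5 nM and Flag 17 nM / Buffer or medium: KF-containing HEPES buffer, pH 7.45, DTT, CHAPS, BSA / Probe or stimulus: Eu-anti-GST and XL665-anti-Flag labelled anti-tag antibodies / Schedule: 4 h, 22.5 °C incubation / Technique: TR-FRET 671 and 617 nm emission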
GPR7 antag conf – human GPR7 antagonism, confirmation assay; shares compounds with GPR7 antag; GPR7-expressing cells, calcium fluorescence antagonist mode; inhibition, % at 4.4 µM; hit rate 52% among 2,400; AID 1952; in the data active = inhibition above about 24%;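 also: stimulated with the GPR7 agonist NPW; 0% = agonist plus vehicle and 100% = vehicle alone without agonist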
MCHR1 antag – MCHR1 (human) antagonism in GPR7 counter-screen; shares compounds with GPR7 antag; MCHR1-expressing cells, fluorescence antagonist assay; inhibition, % at 4.4 µM; hit rate 62% among 2,400; AID 2148; in the data active = inhibition above about 22%;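 also: 0% = vehicle with agonist and 100% = vehicle without agonist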
Starred values were filed as active, the others as inactive; . = no result given.

SMILES	HCV NS3 hel inh	DAGLB inhibitor	FID counter	GRK2 inh	GPR7 antag	HCV core dimer	GPR7 antag conf	MCHR1 antag
O=C(COC(=O)C1=COCCO1)NC1CCCCC1	.	0	.	2	.	-2	.	.
CCOc1ccccc1CNS(=O)(=O)c1ccc2c(c1)oc(=O)n2C	2	0	-3	0	0	-5	.	.
NCC(c1ccc(Cl)cc1Cl)c1c[nH]c2ccccc12 (centres undefined)	-80	3	12	0	51*	-2	61*	69*
Fc1ccc(NC(=S)NCCc2ccccc2)c(F)c1F	9	-4	3	0	28*	2	8	55*
N#Cc1ccc(CSc2nnc(Cc3cccs3)n2Cc2ccco2)cc1	10	-4	-35	5	25*	45	28*	20
[O-]/C(=C(\C(=S)Nc1ccc(SC(F)F)cc1)[n+]1ccccc1)c1ccc(Cl)cc1Cl	-21	-1	-21	0	-7	12	.	.
O=C(CN1C(=O)C2C3CC(C(Br)C3Br)C2C1=O)N1CCN(Cc2ccccc2)CC1 (centres undefined)	-6	0	-12	0	29*	-2	41*	14
CCc1cccc(CC)c1NC(=O)NC1CCCCC1	0	0	29	0	3	-8	.	.
Cc1cc(C[n+]2cc(Cl)ccc2N)c2ncccc2c1	-6	-1	-2	0	23*	2	29*	24*
COc1ccccc1N(C(=O)CNC(=O)c1ccco1)C(C(=O)NC1CCCC1)c1ccco1 (centres undefined)	4	0	-30	0	24*	-6	14	8
O=C(Nc1cccc(S(=O)(=O)Nc2ccc(Cl)cc2)c1)c1ccc(Cl)nc1	-2	3	-1	0	24*	-8	66*	70*
Cc1nn(Cc2ccc(F)cc2)c(C)c1NC(=O)c1cnn2c1NC(c1ccccc1)CC2C(F)(F)F (centres undefined)	-15	-2	-39	0	23*	9	18	11
O=C(CSc1nnc2c(n1)[nH]c1ccccc12)NCc1ccccc1F	-18	0	-2	2	14	2	.	.
CC(=O)NNC(=S)NC(=O)C(c1ccccc1)c1ccccc1	12	2	-5	1	-2	0	.	.
COc1ccc(NC(=O)C(OC(=O)c2cnccn2)c2ccccc2)cc1Cl (centres undefined)	-9	-1	-11	0	32*	0	19	20
CCOC(=O)C1CCCN(C2=NC(=O)/C(=C/c3ccc(N(C)C)cc3)S2)C1 (centres undefined)	25	-5	-31	0	20	-27	.	.
COC(=O)[C@@]12CCCCN1[C@H](c1ccc(-c3ccc(F)cc3)c(OC)c1)[C@@H]1C(=O)N(C)C(=O)[C@@H]12	.	-5	.	2	.	-8	.	.
O=C(Nc1cccc(Cl)c1N1CCOCC1)c1ccc(Br)o1	-8	-8	-29	3	-6	7	.	.
O=S(=O)(c1ccc(OC(F)(F)F)cc1)N1CCC(O)(c2cccc(C(F)(F)F)c2)CC1	-1	-11	-18	0	39*	-12	44*	46*
CCOC(=O)c1cc(-c2ccccc2)nc2c1c(C)nn2-c1ccccn1	0	-1	-13	0	46*	12	28*	34*
O=C(NCc1ccccc1)C1CCCN(C(=O)NCc2ccccc2)C1 (centres undefined)	2	-1	-16	0	-7	-3	.	.
O=C(COC(=O)c1ccc(S(=O)(=O)N2CCCCC2)cc1)NCc1ccco1	-8	0	-13	2	-8	9	.	.
COc1cc(CNc2ccccc2Oc2cc(=O)n(C)c(=O)n2C)cc(OC)c1OC	-6	4	-27	0	37*	-10	25*	24*
CCN(CC(=O)Nc1cc(S(=O)(=O)N2CCOCC2)ccc1C)Cc1ccccc1	.	-3	.	3	.	4	.	.
